Active and inactive are the calls of the source. No cut-off for these calls is given here.
Legend:
[1] = target: Prothrombin (Homo sapiens) (UniProt P00734); assay: Inhibition of Thrombin (unknown origin) assessed as residual enzyme activity at 20 uM by FRET assay relative to control
Summary of the method: (§1)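 Compound at 20 µM, read every 30 s for 10 min at 25 °C. Residual activity is relative to DMSO control; mean ± SD, ≥3 independent measurements.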

[2] = Inhibition of Rhodesain (unknown origin) assessed as residual enzyme activity at 20 uM by FRET assay relative to control
Summary of the method: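 Compound at 20 µM, fluorescence read every 30 s for 10 min at 25 °C. Residual activity is relative to DMSO control; mean ± SD, ≥3 independent measurements.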

Huh-7 = assay: Cytotoxicity against human Huh-7 cells assessed as cell viability after 96 hrs by CellTiter-Glo Luminescent cell viability assay; type: cell-based; conditions: huh-7, 96 h
Summary of the method: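 Huh7 cells seeded at 4×10^3 per well and treated one day later with 1.25–40 µM compound or DMSO for 96 h. ATP-based luminescent viability read-out, normalized to untreated cells.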

[3] = Chemical stability of compound in tris assay buffer at pH 9 measured after 20 hrs by HPLC/MS analysis; type: physicochemical; conditions: pH 9, 20 h
Summary of the method: (§2)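 Compound incubated in protease assay buffer (Tris pH 9.0) under simulated assay conditions and analysed by HPLC/MS after 15 min, 90 min and 20 h. Stability is the compound peak integral in the 210 nm UV trace as a proportion of the total integral.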

[4] = target: Urokinase-type plasminogen activator (Homo sapiens) (UniProt P00749); assay: Inhibition of Urokinase plasminogen activator (unknown origin) assessed as residual enzyme activity at 20 uM by FRET assay relative to control
Summary of the method: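 Urokinase plasminogen activator in 50 mM Tris pH 7.4, 50 mM NaCl, 0.5 mM EDTA with 240 µM Z-Gly-Gly-Arg-AMC. Compound at 20 µM, read every 30 s for 10 min at 25 °C. Residual activity is relative to DMSO control; mean ± SD, ≥3 independent measurements.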

[5] = Chemical stability of compound in cell culture conditions at pH 7.4 HEPES buffer measured after 15 mins by HPLC/MS analysis; type: physicochemical; conditions: read-out: Stabilty
Summary of the method: (§3)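 Compound incubated under simulated cell-assay conditions (HEPES pH 7.4) and analysed by HPLC/MS after 15 min, 90 min and 20 h. Stability is the compound peak integral in the 210 nm UV trace as a fraction of the total integral.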

[6] = Chemical stability of compound in cell culture conditions at pH 7.4 HEPES buffer measured after 20 hrs by HPLC/MS analysis; type: physicochemical; conditions: read-out: Stabilty; summary of the method: as §3
[7] = Inhibition of DENV2 NS2B-NS3 protease T120A/N167Q mutant expressed in Escherichia coli BL21(DE3) using Boc-Gly-Arg-Arg-AMC as substrate by FRET assay; set-up: species or system dengue virus type 2
Summary of the method: (§4)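 Recombinant His-tagged NS2B/NS3 protease, expressed in E. coli BL21-Gold (DE3) (1 mM IPTG, 20 °C, 16 h) and purified by Ni affinity and size exclusion. Assayed in 50 mM Tris pH 9.0, 20% glycerol, 1 mM Chaps, with 100 μM Boc-Gly-Arg-Arg-AMC. Fluorescence read every 30 s for 10 min at 25 °C; inhibitor 0.01–100 μM. IC50 from a four-parameter fit of hydrolysis rate; ≥3 independent experiments.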

Genome polyprotein [8] = target: T1, Genome polyprotein (dengue virus type 2, UniProt P29990); assay: Binding affinity to DENV2 NS2B-NS3 protease by Dixon plot analysis
Summary of the method: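 Fluorogenic DENV2 NS2B/NS3 assay run in 50 mM Tris pH 9.0, 20% glycerol, 1 mM Chaps, with IC50 determined at several Boc-Gly-Arg-Arg-AMC concentrations (50–200 μM). Kinetic fluorescence read at 25 °C for 10 min. Mode of inhibition assessed and apparent Ki derived by Dixon plot analysis.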

[9] = Chemical stability of compound in tris assay buffer at pH 9 measured after 15 mins by HPLC/MS analysis; type: physicochemical; conditions: pH 9, 0.25 h; summary of the method: as §2
Genome polyprotein [10] = target: T1, Genome polyprotein; assay: Inhibition of DENV2 NS2B-NS3 protease expressed in Escherichia coli BL21(DE3) using Boc-Gly-Arg-Arg-AMC as substrate by FRET assay; summary of the method: as §4
Nonstructural protein 3 = Nonstructural protein 3 (Zika virus, UniProt A0A024AXB9); assay: Inhibition of ZIKV NS2B-NS3 protease expressed in Escherichia coli BL21(DE3) using Boc-Gly-Arg-Arg-AMC as substrate by FRET assay
Summary of the method: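 His-tagged ZIKV NS2B/NS3 protease in 50 mM Tris pH 9.0, 20% glycerol, 1 mM CHAPS with 100 µM Boc-Gly-Arg-Arg-AMC. Dilution series 0.01–100 µM, read every 30 s for 10 min at 25 °C. IC50 from a four-parameter fit of hydrolysis rate; mean ± SD of ≥3 independent measurements.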

[11] = Chemical stability of compound in tris assay buffer at pH 9 measured after 90 mins by HPLC/MS analysis; type: physicochemical; conditions: pH 9, 1.5 h; summary of the method: as §2
[12] = test system: Severe acute respiratory syndrome coronavirus 2; assay: Inhibition of SARS-CoV-2 Main protease assessed as residual enzyme activity at 20 uM by FRET assay relative to control
Summary of the method: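 Compound at 20 μM; fluorescence read every 30 s for 10 min at 25 °C. Residual activity expressed relative to DMSO control; mean of ≥3 independent measurements.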

[13] = Chemical stability of compound in cell culture conditions at pH 7.4 HEPES buffer measured after 90 mins by HPLC/MS analysis; type: physicochemical; conditions: read-out: Stabilty; summary of the method: as §3
[14] = target: Chymotrypsin (Homo sapiens) (UniProt Q99895+P17538+P40313+Q6GPI1); assay: Inhibition of Chymotrypsin (unknown origin) assessed as residual enzyme activity at 20 uM by FRET assay relative to control; type: protein assay
Summary of the method: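 α-Chymotrypsin in 50 mM Tris pH 8.0, 100 mM NaCl with Succ-Leu-Tyr-AMC. Compound at 20 µM, read every 30 s for 10 min at 25 °C. Residual activity is relative to DMSO control; mean ± SD, ≥3 independent measurements.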

[15] = target: T2, Sortase A (Staphylococcus aureus) (UniProt Q9S446); assay: Inhibition of staphylococcus aureus Sortase A protease assessed as residual enzyme activity at 20 uM by FRET assay relative to control; summary of the method: as §1
T2 sequence (whole entry): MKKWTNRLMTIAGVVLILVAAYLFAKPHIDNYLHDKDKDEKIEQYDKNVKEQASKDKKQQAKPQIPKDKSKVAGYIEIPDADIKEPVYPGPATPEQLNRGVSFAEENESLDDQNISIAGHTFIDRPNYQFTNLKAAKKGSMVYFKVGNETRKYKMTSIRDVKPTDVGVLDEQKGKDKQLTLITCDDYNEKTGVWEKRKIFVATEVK

Zika virus = assay: Antiviral activity against ZIKV H/PF/2013 infected in human Huh7 cells assessed as decrease in viral RNA expression at 10 uM measured up to 96 hrs by renilla luciferase assay; type: functional, organism-based; conditions: Huh-7, time hrs <=96
Summary of the method: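 Huh7 cells electroporated with in vitro transcribed ZIKV H/PF/2013 subgenomic replicon RNA (Renilla luciferase, coelenterazine substrate). Compound at 10 µM or DMSO is added 4 h post-electroporation in medium with 15 mM HEPES and replenished at 48 h. Lysates are taken at 4, 24, 48, 72 and 96 h and normalized to the 4 h input value. Duplicate reads; mean ± SD, n = 3.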

Trypsin (Homo sapiens) = Trypsin (Homo sapiens) (UniProt P07477+P07478+P35030); assay: Inhibition of Trypsin (unknown origin) assessed as residual enzyme activity at 20 uM by FRET assay relative to control; type: protein assay
Summary of the method: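 Trypsin in 50 mM Tris pH 8.0, 100 mM NaCl, 5 mM EDTA with 40 µM Z-Phe-Arg-AMC. Compound at 20 µM, read every 30 s for 10 min at 25 °C. Residual activity is relative to DMSO control; mean ± SD, ≥3 independent measurements.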

dengue virus type 2 = assay: Antiviral activity against DENV2 New Guinea C infected in human Huh7 cells assessed as decrease in viral RNA expression at 10 uM measured up to 72 hrs by firefly luciferase assay; type: functional, organism-based; conditions: Huh-7, time hrs <=72
Summary of the method: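 Huh7 cells electroporated with in vitro transcribed DENV2 NGC subgenomic replicon RNA (firefly luciferase), 4×10^6 cells per 10 µg RNA. Compound at 10 µM or DMSO is added 4 h post-electroporation in medium with 15 mM HEPES and replenished at 48 h. Lysates are taken at 4–96 h and replication is expressed relative to the 4 h input value. Duplicate luminometer reads; mean ± SD, n = 3.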

O=C(Nc1nc2cc(O)c(O)cc2s1)c1ccc(I)cc1
Activity [1]: 65%
Activity [2]: 77%
Activity (Huh-7): Non-Toxic
Stabilty [3]: 83%
Activity [4]: 100%
remaining at 0.25 h [5]: 95%
remaining at 20 h [6]: 95%
IC50 [7]: 8.01 µM
Ki (Genome polyprotein [8]): 7.67 µM
Stabilty [9]: 83%
IC50 (Genome polyprotein [10]): 4.38 µM
IC50 (Nonstructural protein 3): 0.67 µM
Stabilty [11]: 83%
Activity [12]: 89%
remaining at 1.5 h [13]: 95%
Activity [14]: 79%
Activity [15]: 74%
Activity (Zika virus): Active
Activity (Trypsin (Homo sapiens)): 94%
Activity (dengue virus type 2): Active

Reference: ChEMBL document CHEMBL4823320, “SAR of novel benzothiazoles targeting an allosteric pocket of DENV and ZIKV NS2B/NS3 proteases” (Bioorg Med Chem, 2021)
